Data reported in the array DNA melting data of Ke et al. (doi:10.1101/2024.01.08.574731).

Legend:
[1] = melting temperature; fluorescence melt of hairpins on a sequencing array, two-state fit, raised by 9.35 °C to match UV melts; conditions: sodium 0.088 M
In short: (§1)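 On a sequenced MiSeq flow cell, library hairpins with annealed Cy3 and quencher oligos were imaged for Cy3 fluorescence in 2.5 °C steps up to 60 °C, in 50 mM Na-HEPES pH 8.0, 25 mM NaCl. Normalisation used pre-quench Cy3 and control constructs. Bootstrapped two-state fits gave melting temperature and folding enthalpy, combined by inverse variance across four replicates and with fitted temperatures raised by 9.35 °C to match UV melts.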

[2] = folding enthalpy; higher = less favourable; fluorescence melt of hairpins on a sequencing array, two-state fit; conditions: sodium 0.088 M
In short: as §1

GTGTACGAAAGTATCCAC ((((((....)))..)))
Tm [1]: 26.4 °C
folding enthalpy [2]: -18.3 kcal/mol

GTGTACGGAAACATACAC (((((.(....).)))))
Tm [1]: 36.1 °C
folding enthalpy [2]: -26 kcal/mol

GTGTACGGAAACGTATAC ((.((((....)))).))
Tm [1]: 46.6 °C
folding enthalpy [2]: -29.1 kcal/mol

GTGTACGGAAACGTATGC (..((((....))))..)
Tm [1]: 39.5 °C
folding enthalpy [2]: -26.7 kcal/mol

GTGTACGGAAACGTGTAC ((..(((....)))..))
Tm [1]: 35.2 °C
folding enthalpy [2]: -20.4 kcal/mol

GTGTAGGGAAACCCACAC ((((.((....)).))))
Tm [1]: 45.8 °C
folding enthalpy [2]: -24.5 kcal/mol

GTGTATCGAAAGATTCAC (((.(((....))).)))
Tm [1]: 44.7 °C
folding enthalpy [2]: -36.9 kcal/mol

GTGTATGGAAACATGCAC (((.(((....))).)))
Tm [1]: 48.9 °C
folding enthalpy [2]: -33.9 kcal/mol

GTGTCACGAAAGTGCAC (((.(((....))))))
Tm [1]: 53.5 °C
folding enthalpy [2]: -26 kcal/mol

GTGTCACGAAAGTGGCAC (((.(((....))).)))
Tm [1]: 67.3 °C
folding enthalpy [2]: -37.1 kcal/mol

GTGTCAGAAATGACAC ((((((....))))))
Tm [1]: 56.4 °C
folding enthalpy [2]: -35.9 kcal/mol

GTGTCAGCGAAAGCTCAC (((..(((....))))))
Tm [1]: 39 °C
folding enthalpy [2]: -15.3 kcal/mol

GTGTCCCGAAAGGGCCAC (((.(((....))).)))
Tm [1]: 56.4 °C
folding enthalpy [2]: -23.8 kcal/mol

GTGTCCGAAAGGACCAC ((((((....))).)))
Tm [1]: 48.5 °C
folding enthalpy [2]: -10.2 kcal/mol

GTGTCCGAAAGGAGGCAC ((((((....)))..)))
Tm [1]: 39.5 °C
folding enthalpy [2]: -20.6 kcal/mol

GTGTCCGAAAGGATACAC ((((((....)))..)))
Tm [1]: 49 °C
folding enthalpy [2]: -18.7 kcal/mol

GTGTCCGAAAGGATCAC ((((((....))).)))
Tm [1]: 51 °C
folding enthalpy [2]: -25.2 kcal/mol

GTGTCCGGAAACGGACGC (.(((((....))))).)
Tm [1]: 62.5 °C
folding enthalpy [2]: -14.6 kcal/mol

GTGTCGGAAACGACAC ((((((....))))))
Tm [1]: 69.2 °C
folding enthalpy [2]: -30.9 kcal/mol

GTGTCGGGAAACCGATAC ((.((((....)))).))
Tm [1]: 52.1 °C
folding enthalpy [2]: -28.6 kcal/mol

GTGTCGGGAAACCGGCAC (((.(((....))).)))
Tm [1]: 60.8 °C
folding enthalpy [2]: -45.1 kcal/mol

GTGTCGGGAAACTGACAC (((((.(....).)))))
Tm [1]: 55 °C
folding enthalpy [2]: -41.6 kcal/mol

GTGTCTCGAAAGAGCAC (((.(((....))))))
Tm [1]: 52.2 °C
folding enthalpy [2]: -33.4 kcal/mol

GTGTCTGGAAACAGACAC (((((((....)))))))
Tm [1]: 66.5 °C
folding enthalpy [2]: -39.9 kcal/mol

GTGTCTGGAAACAGGTAC ((..(((....)))..))
Tm [1]: 30.1 °C
folding enthalpy [2]: -11.4 kcal/mol

GTGTGACGAAAGTCGCAC (((.(((....))).)))
Tm [1]: 65.9 °C
folding enthalpy [2]: -42.5 kcal/mol

GTGTGAGGAAACTCACGC (.(((((....))))).)
Tm [1]: 53.3 °C
folding enthalpy [2]: -35.9 kcal/mol

GTGTGAGGAAACTCATAC ((.((((....)))).))
Tm [1]: 44.9 °C
folding enthalpy [2]: -36.5 kcal/mol

GTGTGAGGAAACTCATGC (..((((....))))..)
Tm [1]: 36.8 °C
folding enthalpy [2]: -23.5 kcal/mol

GTGTGAGGAAACTCGCAC (((.(((....))).)))
Tm [1]: 54.3 °C
folding enthalpy [2]: -47 kcal/mol

GTGTGCGAAAGCAAACAC ((((((....)))..)))
Tm [1]: 51.7 °C
folding enthalpy [2]: -24.1 kcal/mol

GTGTGCGAAAGCAGACAC ((((((....)))..)))
Tm [1]: 53.2 °C
folding enthalpy [2]: -19.1 kcal/mol

GTGTGCGAAAGCATCAC ((((((....))).)))
Tm [1]: 54 °C
folding enthalpy [2]: -21.9 kcal/mol

GTGTGCGGAAACGCATGC (..((((....))))..)
Tm [1]: 49.6 °C
folding enthalpy [2]: -15.9 kcal/mol

GTGTGGGAAACCACAC ((((((....))))))
Tm [1]: 63.4 °C
folding enthalpy [2]: -39.2 kcal/mol

GTGTGGGGAAACCCACAC (((((((....)))))))
Tm [1]: 69 °C
folding enthalpy [2]: -32.3 kcal/mol

GTGTGGGGAAACCCACGC (.(((((....))))).)
Tm [1]: 58.8 °C
folding enthalpy [2]: -14.2 kcal/mol

GTGTGGGGAAACCCATGC (..((((....))))..)
Tm [1]: 43.1 °C
folding enthalpy [2]: -21.5 kcal/mol
